Measured values of several laboratories.
Each line is one published result; the experiments were not run side by side.
Target: Serine/threonine-protein kinase Nek7 (NEK7, Homo sapiens, UniProt Q8TDX7)

Cn1cc(-c2cc(F)cc(N3CCn4c(cc5c4CCCC5)C3=O)c2CO)cc(Nc2ccc(N3CCN(C4COC4)CC3)cn2)c1=O
inhibition (enzyme activity; inhibitor; 0.1 µM): 10%

O=c1[nH]c2ccccc2n1C1CCN(Cc2ccc(-c3[nH]c4cc5ncnc5cc4nc3-c3ccccc3)cc2)CC1
remaining signal (cell-free assay; 0.5 µM): 99.6%

Nc1ncc(-c2nc(N3CCOCC3)nc(N3CCOCC3)n2)c(C(F)F)n1
remaining binding (binding; competition with immobilised ligand; 10 µM): 70%

Cn1cc(-c2cccc(N3CCc4c(sc5c4CC(C)(C)C5)C3=O)c2CO)cc(Nc2ccncn2)c1=O
inhibition (enzyme activity; inhibitor; 1 µM): 1%

Cc1nn(C)cc1-c1nc2c(N3CCN(Cc4ccc(Cl)cc4)CC3)c(Cl)cnc2[nH]1
remaining binding (binding; competition with immobilised ligand; 1 µM): 100%

Cn1cncc1[C@](O)(COc1ccc(C#N)cc1-c1ccc(OC(F)(F)F)cc1)c1ccc(C#N)cc1
remaining binding (cell-free assay; competition with immobilised ligand; 1 µM): 46%

COc1cc(Nc2ncc(F)c(Nc3ccc4c(n3)NC(=O)C(C)(C)O4)n2)cc(OC)c1OC
inhibition (binding; competition with immobilised ligand; 10 µM): 100%

COc1ncccc1-c1cnn2ccc(N3CCN(C(=O)OC(C)C)CC3)nc12
remaining binding (binding; competition with immobilised ligand; 1 µM): 100%

N#CC1(c2ccccn2)CCN(Cc2cc(C(=O)O)c(=O)n3ccccc23)CC1
remaining binding (cell-free assay; competition with immobilised ligand; 1 µM): 100%

CC(C)(C)c1cc(C=C(C#N)C#N)cc(Br)c1O
remaining activity (enzyme activity; inhibitor; 0.5 µM): 89.5%
